# The source made the active and inactive calls.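 Rule for the calls, unless noted: active = viability loss from added drug above about 55%, and viability with drug at most 40%, in both replicates (limit read from the data, passing the limit was not always enough); inconclusive = both conditions met in only one replicate; inactive = neither replicate meets both conditions.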
# What was measured:
# [1] = Her2 expression decrease, cell viability multiplex – SKBR3 breast tumor cells, AlphaScreen, ATP viability, primary screen (AID 461;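 active = Her2 level under about 52% in both replicate screens, with viability over 70% of control, limit read from the data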;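 for Her2 level: lower value means less Her2 protein in the cells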;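 for viability: percent of carrier control wells set as 100% viability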); settings: SKBR3 Her2 protein level, 18-24 h, measured here: SKBR3 viability, ATP luminescence, at 10 µM
# [2] = molecular target: Receptor tyrosine-protein kinase erbB-2 (Homo sapiens) (UniProt P04626); experiment: as above; settings: 18-24 h, at 10 µM, stronger effect = lower value
# Receptor tyrosine-protein kinase erbB-2 (Homo sapiens), sequence (P04626 whole entry, looked up): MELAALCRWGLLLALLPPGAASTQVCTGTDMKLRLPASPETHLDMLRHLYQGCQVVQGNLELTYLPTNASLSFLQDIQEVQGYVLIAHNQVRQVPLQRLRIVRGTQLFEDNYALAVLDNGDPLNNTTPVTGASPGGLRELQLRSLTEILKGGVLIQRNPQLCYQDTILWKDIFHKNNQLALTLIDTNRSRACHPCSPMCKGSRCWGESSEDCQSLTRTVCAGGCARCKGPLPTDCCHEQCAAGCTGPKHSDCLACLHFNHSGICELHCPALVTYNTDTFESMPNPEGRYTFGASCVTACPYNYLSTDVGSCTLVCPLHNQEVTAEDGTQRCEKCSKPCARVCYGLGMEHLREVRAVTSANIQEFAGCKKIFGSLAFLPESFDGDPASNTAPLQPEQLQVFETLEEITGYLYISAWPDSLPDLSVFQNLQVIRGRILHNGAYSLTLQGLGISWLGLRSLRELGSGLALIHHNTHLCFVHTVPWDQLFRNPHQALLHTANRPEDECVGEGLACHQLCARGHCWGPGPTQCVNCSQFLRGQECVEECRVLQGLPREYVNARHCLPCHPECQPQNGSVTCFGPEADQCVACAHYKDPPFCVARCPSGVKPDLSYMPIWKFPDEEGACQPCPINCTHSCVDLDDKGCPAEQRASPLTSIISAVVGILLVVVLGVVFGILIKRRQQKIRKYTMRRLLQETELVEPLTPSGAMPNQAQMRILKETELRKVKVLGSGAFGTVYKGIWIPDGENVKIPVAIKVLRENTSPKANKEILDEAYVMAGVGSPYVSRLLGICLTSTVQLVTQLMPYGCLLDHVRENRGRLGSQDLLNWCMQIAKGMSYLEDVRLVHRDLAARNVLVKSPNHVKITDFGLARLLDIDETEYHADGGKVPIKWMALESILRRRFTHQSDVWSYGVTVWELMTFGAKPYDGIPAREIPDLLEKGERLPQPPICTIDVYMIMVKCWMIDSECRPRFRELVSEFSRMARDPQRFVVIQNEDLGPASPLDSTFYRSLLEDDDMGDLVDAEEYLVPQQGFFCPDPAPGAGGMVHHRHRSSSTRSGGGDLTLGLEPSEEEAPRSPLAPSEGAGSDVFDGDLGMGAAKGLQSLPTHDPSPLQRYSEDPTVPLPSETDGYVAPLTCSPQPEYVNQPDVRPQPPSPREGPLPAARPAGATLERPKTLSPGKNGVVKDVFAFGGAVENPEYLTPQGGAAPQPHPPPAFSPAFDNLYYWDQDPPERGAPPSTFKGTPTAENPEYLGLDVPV
# [3] = reduced viability of SK-BR-3 breast cancer cells – cell-based, 24 h, human, pilot screen (AID 572;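 active = viability at or below 10% of carrier control in both of two separate runs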;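 note: compound exposure lasted between 18 and 24 h rather than exactly 24 h; 100% = carrier-treated control wells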); settings: SK-BR-3 viability, CellTiter-Glo luminescence, at 10 µM, stronger effect = lower value
# [4] = HUVEC growth inhibition – cell-based, human, primary screen (AID 575;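 active = viability at or below 30% in both replicate assays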;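 note: 100% = median of untreated cell wells with 0.1% DMSO on each plate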); settings: HUVEC proliferation, CellTiter-Glo luminescence, 72 h; at 10 µM; stronger effect = lower value
# How it was run: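 Material: primary human umbilical vein endothelial cells / Schedule: 72 h exposure, 37 °C, 5% CO2, 30 min RT equilibration / Signal: ATP-based CellTiter-Glo luminescent read / Read-out basis: percent of median DMSO-control luminescence / Control set: 32 DMSO-only cell-control wells (high), 32 MePR drug-control wells (low) per plate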
# [5] = H69AR cell proliferation blockers – human, duplicate replicates, primary screen (AID 580;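 active = viability at or under a set limit in both replicates, limit being median viability minus 3 SD, cut at about 48% in these data, passing the limit was not always enough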;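 note: 100% = mean luminescence of untreated wells and 0% = no signal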); settings: H69AR lung tumor cells viability, ATP luminescence, 72 h; at 10 µM; stronger effect = lower value
# [6] = MRP1 drug-resistance reversers in H69AR cells – cell-based, doxorubicin co-treatment, pilot screen (AID 601); settings: CellTiter-Glo, 72 h, at 10 µM; for differential viability (reversal): stronger effect = higher value
# [7] = yeast transport mutant growth inhibition pilot in 384-well plates, post-Golgi transport modulator project (AID 636; in the data active = inhibition above about 31%); settings: absorbance 615 nm, about 18 h, stronger effect = higher value
# [8] = growth suppression of yeast trafficking mutant, preliminary HTS, modulators of trafficking downstream of Golgi apparatus project, 1536-format plate, OD 615 nm (AID 637; in the data active = inhibition above about 30%); settings: yeast transport mutant growth, absorbance 615 nm, 18 h; stronger effect = higher value
# [9] = H69AR cells + 2 uM doxorubicin, measured here: viability with 2 uM doxorubicin, stronger effect = lower value
# [10] = H69AR cells, compound alone cytotoxicity
Structure (SMILES),viability [1] [%],Her2 level [2],viability [3],viability [4],viability [5],differential viability (reversal) ([6]; H69AR cells + 2 uM doxorubicin),"viability [6, 9] [%]","viability [6, 10] [%]",inhibition [7],inhibition [8]
COC(=O)Cn1cnc2c(nnn2-c2ccc(C)cc2)c1=O,86,108% (inactive),86% (inactive),112% (inactive),94.7% (inactive),7% (inactive),87.7,94.7,-6.62% (inactive),-2.17% (inactive)
Cc1noc(C)c1COc1cccc(C(=O)Nc2ccc(C#N)cc2)c1,96,90% (inactive),96% (inactive),68% (inactive),68.9% (inactive),-10.6% (inactive),79.6,68.9,-2.99% (inactive),-6.67% (inactive)
C=CCn1c(SCC(=O)NC2CCCCC2)nnc1-c1sc(N)nc1C,99.5,102% (inactive),99.5% (inactive),110% (inactive),95.8% (inactive),0.86% (inactive),94.9,95.8,-2.8% (inactive),-1.45% (inactive)
CC(NS(=O)(=O)c1ccc(F)cc1)C(c1cccs1)N1CCN(C)CC1 (stereo not given),118,133% (inactive),118% (inactive),87.9% (inactive),96.7% (inactive),14.4% (inactive),82.3,96.7,-3.29% (inactive),-5.67% (inactive)
CCOC(=O)C1CCN(Cc2c(O)ccc3ccccc23)CC1,126,115% (inactive),126% (inactive),83.6% (inactive),98.2% (inactive),5.58% (inactive),92.6,98.2,-7.67% (inactive),5.4% (inactive)
O=C1CCN(C(=O)c2ccccc2)C2CCCCC12 (stereo not given),98,124% (inactive),98% (inactive),105% (inactive),90.3% (inactive),-0.825% (inactive),91.1,90.3,-4.55% (inactive),-11% (inactive)
CC(C)(C)NC(=O)C(c1ccco1)N(C(=O)Cn1nnc(-c2ccc(F)cc2)n1)c1ccccc1F (stereo not given),99,84% (inactive),99% (inactive),96% (inactive),99.3% (inactive),-11% (inactive),110,99.3,-5.54% (inactive),21.8% (inactive)
COCCN1C(=O)C(=O)/C(=C(/O)c2cccc(S(=O)(=O)N(C)C)c2)C12C(=O)N(C)c1ccccc12 (stereo not given),110,91.5% (inactive),110% (inactive),110% (inactive),99.5% (inactive),3.6% (inactive),95.9,99.5,-7.76% (inactive),-2.38% (inactive)
COc1ccc(C2/C(=C(/O)c3cnn(-c4ccccc4)c3C)C(=O)C(=O)N2CCN(C)C)cc1OC (stereo not given),109,86% (inactive),109% (inactive),102% (inactive),101% (inactive),1.86% (inactive),98.7,101,-1.62% (inactive),-2.54% (inactive)
O=S(=O)(c1ccc2ccccc2c1)N1CCCCC1,102,82.5% (inactive),102% (inactive),78% (inactive),80.8% (inactive),5.72% (inactive),75.1,80.8,-1.95% (inactive),-8.67% (inactive)
O=C(CSc1nc2ccccc2s1)N1CCN(C(=O)c2ccco2)CC1,86.5,97% (inactive),86.5% (inactive),79.8% (inactive),104% (inactive),9.76% (inactive),94.6,104,-3.82% (inactive),-5.17% (inactive)
CC(C)CC(c1nnnn1CC1CCCO1)N1CCN(Cc2ccc3c(c2)OCO3)CC1 (stereo not given),86.5,70% (inactive),86.5% (inactive),90% (inactive),96.7% (inactive),8.46% (inactive),88.2,96.7,-6.08% (inactive),-9.34% (inactive)
COCCN(C(=O)c1csnn1)C(C(=O)NC1CCCCC1)c1cccs1 (stereo not given),100,89% (inactive),100% (inactive),94.7% (inactive),98.9% (inactive),11% (inactive),87.9,98.9,-7.6% (inactive),2.86% (inactive)
COCCCNC(=O)CCc1nc2cccnc2n1Cc1ccc(OC)cc1,110,106% (inactive),110% (inactive),115% (inactive),99.2% (inactive),4.86% (inactive),94.3,99.2,-7.03% (inactive),1.83% (inactive)

# — PubChem BioAssay
